Results taken from ChEMBL document CHEMBL1132816, “Arylacetamides as peripherally restricted kappa opioid receptor agonists” (Bioorg Med Chem Lett, 2000).

Tested on: Rattus norvegicus
Assay: The compound was evaluated in vivo for antagonism of formalin induced flinching in rats at 1000 (microg) by intrapaw administration
Format: functional
Settings: not given
In short: (§1)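 Rat formalin-induced flinching with intrapaw dosing. Read-out is % inhibition of flinching at the stated dose. Agents reaching ≥80% antagonism at 300 µg were titrated to an A50 in µg.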

`CN(C(=O)Cc1ccc(N(S(C)(=O)=O)S(C)(=O)=O)cc1)[C@H](CN1CCCC1)c1ccccc1` gave an Antagonism of 95%.

Tested on: Rattus norvegicus
Assay: The compound was evaluated in vivo for antagonism of formalin induced flinching in rats at 300 (microg) by intrapaw administration
Format: functional
Settings: not given
In short: as §1

Point of comparison: `CN(C(=O)Cc1cccc(N(S(C)(=O)=O)S(C)(=O)=O)c1)[C@H](CN1CCCC1)c1ccccc1`, Antagonism 91%. Against it:
- CN(C(=O)Cc1cccc([N+](=O)[O-])c1)[C@H](CN1CCCC1)c1ccccc1 — higher, 95%
- CN(C(=O)Cc1ccc(N)cc1)[C@H](CN1CCCC1)c1ccccc1 — lower, 52%
- CN(C(=O)Cc1cccc(N)c1)[C@H](CN1CCCC1)c1ccccc1 — lower, 58%

Tested on: Rattus norvegicus
Assay: The compound was evaluated in vivo for percent decrease of sedation in rats at 3 mg/kg by subcutaneous administration using Rotarod assay
Format: functional
Settings: not given

Compound `CN(C(=O)Cc1ccccc1C(F)(F)F)[C@H](CN1CCCC1)c1ccccc1` has a Decrease of 71%.

Tested on: Rattus norvegicus
Assay: The compound was evaluated in vivo for its ability to inhibit formalin induced flinching in rats by intrapaw administration
Format: functional
Settings: not given
In short: as §1

Point of comparison: `CN(C(=O)Cc1ccc(Cl)c(Cl)c1N)[C@H](CN1CCCC1)c1ccccc1`, A50 7 µg. Against it:
- CN(C(=O)Cc1ccc(Cl)c(Cl)c1[N+](=O)[O-])[C@H](CN1CCCC1)c1ccccc1 — lower, 5.3 µg
- CN(C(=O)Cc1ccc(Cl)c(Cl)c1)[C@H](CN1CCCC1)c1ccccc1 [ICI-199,441] — lower, 0.74 µg
- CN(C(=O)Cc1ccccc1N(S(C)(=O)=O)S(C)(=O)=O)[C@H](CN1CCCC1)c1ccccc1 — higher, 17 µg
- CN(C(=O)Cc1ccccc1N)[C@H](CN1CCCC1)c1ccccc1 — higher, 65 µg
- CN(C(=O)Cc1ccc(C(F)(F)F)cc1)[C@H](CN1CCCC1)c1ccccc1 — lower, 0.82 µg
- CN(C(=O)Cc1ccc(Cl)c(Cl)c1N(S(C)(=O)=O)S(C)(=O)=O)[C@H](CN1CCCC1)c1ccccc1 — higher, 28 µg
- CN(C(=O)Cc1ccccc1[N+](=O)[O-])[C@H](CN1CCCC1)c1ccccc1 — higher, 29 µg

Tested on: Rattus norvegicus
Assay: The compound was evaluated in vivo for their ability to inhibit formalin induced flinching in rats by subcutaneous administration
Format: functional
Settings: not given
In short: (§2)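 Rat formalin-induced flinching with subcutaneous dosing, starting at 10 or 30 mg/kg. Read-out is % inhibition of flinching at the dose given, or an A50 in mg/kg from titration.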

Point of comparison: `CN(C(=O)Cc1ccccc1N)[C@H](CN1CCCC1)c1ccccc1`, A50 1.5 mg/kg. Against it:
- CN(C(=O)Cc1ccc(Cl)c(Cl)c1[N+](=O)[O-])[C@H](CN1CCCC1)c1ccccc1 — 6.2-fold lower, 0.24 mg/kg
- CN(C(=O)Cc1ccc(Cl)c(Cl)c1)[C@H](CN1CCCC1)c1ccccc1 [ICI-199,441] — 30-fold lower, 0.05 mg/kg
- CN(C(=O)Cc1ccccc1C(F)(F)F)[C@H](CN1CCCC1)c1ccccc1 — 2.8-fold lower, 0.54 mg/kg
- CN(C(=O)Cc1ccc(C(F)(F)F)cc1)[C@H](CN1CCCC1)c1ccccc1 — 170-fold lower, 0.009 mg/kg
- CN(C(=O)Cc1cccc(C(F)(F)F)c1)[C@H](CN1CCCC1)c1ccccc1 — 75-fold lower, 0.02 mg/kg

Tested on: Rattus norvegicus
Assay: The compound was evaluated in vivo for antagonism of formalin induced […] in rats at 10 […] by subcutaneous administration
Format: functional
Settings: not given
In short: as §2

`CN(C(=O)Cc1cccc(N(S(C)(=O)=O)S(C)(=O)=O)c1)[C@H](CN1CCCC1)c1ccccc1` gave an Antagonism of 15%.

Tested on: Rattus norvegicus
Assay: The compound was evaluated in vivo for antagonism of formalin induced financing in rats at 30 […] by subcutaneous administration
Format: functional
Settings: not given
In short: as §2

Point of comparison: `CN(C(=O)Cc1ccccc1N(S(C)(=O)=O)S(C)(=O)=O)[C@H](CN1CCCC1)c1ccccc1`, Antagonism 21%. Against it:
- CN(C(=O)Cc1ccc(N(S(C)(=O)=O)S(C)(=O)=O)cc1)[C@H](CN1CCCC1)c1ccccc1 — higher, 30%

Tested on: Rattus norvegicus
Assay: The compound was evaluated in vivo for sedation in rats by subcutaneous administration using Rotarod assay
Format: functional
Settings: sc
In short: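 Sedation, taken as a centrally mediated side effect, scored by rotarod performance in rats after subcutaneous dosing. Read-out is the ED50 in mg/kg.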

Point of comparison: `CN(C(=O)Cc1ccc(C(F)(F)F)cc1)[C@H](CN1CCCC1)c1ccccc1`, ED50 0.12 mg/kg. Against it:
- CN(C(=O)Cc1ccc(Cl)c(Cl)c1[N+](=O)[O-])[C@H](CN1CCCC1)c1ccccc1 — 8.1-fold higher, 0.97 mg/kg
- CN(C(=O)Cc1ccc(Cl)c(Cl)c1)[C@H](CN1CCCC1)c1ccccc1 [ICI-199,441] — within 1.5-fold, 0.14 mg/kg
- CN(C(=O)Cc1ccccc1N)[C@H](CN1CCCC1)c1ccccc1 — 74-fold higher, 8.9 mg/kg
- CN(C(=O)Cc1cccc(C(F)(F)F)c1)[C@H](CN1CCCC1)c1ccccc1 — 1.5-fold higher, 0.18 mg/kg
